Bioassay records deposited in PubChem BioAssay by several laboratories.
The list is not random: actives were taken first. Their share in the collection is about 5%.
CHOP UPR activ – activators of apoptotic arm of unfolded protein response (CHOP); CHO-CHOP luciferase reporter, UPR activation, luminescence; percent of tunicamycin response over DMSO baseline; activation, % at 10 µM; 330,000 tested, 0.34% active;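 active = at 10 µM dose, activation of 40% or more, normalized to positive control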;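 also: 100% = tunicamycin at 10 µg/mL and 0% = DMSO alone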
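Assay system: CHO-CHOP cells, stable luciferase reporter of PERK-eIF2a-CHOP signalling / Buffer or medium: F12 plus 10% serum / Compound dosing: one dose, 10 µM in 0.5% DMSO / Times: 6 h compound treatment, 37 °C / Technique: luciferase luminescence / Read-out: % reporter activation, DMSO baseline versus tunicamycin full activation / Benchmarks: tunicamycin and DMSO controls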
T cruzi inh – T. cruzi replication inhibition. T. cruzi beta-gal in NIH3T3, luminescence, 90 h. inhibition, % (test concentration not listed). 300,000 tested, 1.4% active. AID 1885;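 active = mean inhibition across valid replicates above about 55%, limit read from the data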;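 also: signal also drops with host cell toxicity which is not excluded here; 0% = plate median of DMSO wells and 100% = zero luminescence signal; higher percent means less beta-gal luminescence so fewer parasites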
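compound dosing = single 50 nL compound addition per well in DMSO | material = NIH/3T3 host cells with β-galactosidase reporter T. cruzi | input = 5,000 host fibroblasts per well | timing = ≥90 h infection period, 3 h prior cell attachment | read-out basis = percent inhibition of parasite-derived β-gal signal | detection = GalScreen β-gal luminescence, detergent lysis, 60 min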
UPR XBP1 act – adaptive UPR (XBP1) activation | CHO-XBP1 luciferase reporter, IRE1-XBP1 UPR activation, luminescence; percent of tunicamycin response, DMSO as zero | activation, % at 20 µM | 330,000 tested, 0.33% active | AID 463104;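 active = versus positive control, 20 µM dose yields 30% or more activation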;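 also: 100% = tunicamycin at 10 µg/mL and 0% = DMSO only wells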
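assay system = CHO-XBP1 luciferase reporter cells | amount = 1000 cells/well | buffer or medium = F12 plus 10% FBS | compound dosing = single point, 20 µM final compound, 1% DMSO | incubation = 16-18 h cell attachment at 37 °C, then 6 h compound exposure | detection = Steady-Glo luminescence read | controls = tunicamycin 10 µg/mL and vehicle-only wells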
CSC inhib – blocks cancer stem cells; cancer stem cell-like cells viability, luminescence; inhibition, % at 7.5 µM; 300,000 tested, 1.1% active; AID 2717; in the data active = inhibition above about 75%; tested in HMLE shEcad cells
Beta apoptosis – blocks beta cell apoptosis; INS-1E cytokine-induced death, ATP luminescence, 48 h; percent of positive-control rescue, neutral wells zero; protection from apoptosis, % (concentration not given with the values); 300,000 tested, 0.8% active; AID 435005;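 active = Every replicate reaches about 75%, or at least half do and their mean reaches it too, limit read from the data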;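 also: 0% = cytokine-treated negative control wells and 100% = positive control rescue; higher means more ATP so stronger rescue from cytokine killing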
Mdm2 MdmX PPI – disrupts the human Mdm2-MdmX interaction; SaOS-2 split-luciferase Mdm2/MdmX complementation, luminescence; inhibition, % at 8 µM; 330,000 tested, 3% active;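 active = inhibition of at least 50% at 8 µM in the primary screen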
Target sequence (O15151 whole entry, looked up): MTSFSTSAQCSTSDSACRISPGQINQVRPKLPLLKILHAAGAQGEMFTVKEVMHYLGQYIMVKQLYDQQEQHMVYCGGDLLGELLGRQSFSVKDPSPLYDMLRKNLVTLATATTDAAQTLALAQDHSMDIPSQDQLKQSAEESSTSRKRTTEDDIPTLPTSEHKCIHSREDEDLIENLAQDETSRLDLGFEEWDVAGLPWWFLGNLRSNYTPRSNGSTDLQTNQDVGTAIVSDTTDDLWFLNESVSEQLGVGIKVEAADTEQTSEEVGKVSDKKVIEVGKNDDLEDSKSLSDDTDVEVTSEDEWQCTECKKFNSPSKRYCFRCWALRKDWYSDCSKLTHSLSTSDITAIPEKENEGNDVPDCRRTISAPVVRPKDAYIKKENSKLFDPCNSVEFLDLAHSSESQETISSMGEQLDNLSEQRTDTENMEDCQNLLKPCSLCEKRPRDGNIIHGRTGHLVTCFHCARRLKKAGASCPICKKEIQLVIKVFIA
Target sequence (Q00987 whole entry, looked up): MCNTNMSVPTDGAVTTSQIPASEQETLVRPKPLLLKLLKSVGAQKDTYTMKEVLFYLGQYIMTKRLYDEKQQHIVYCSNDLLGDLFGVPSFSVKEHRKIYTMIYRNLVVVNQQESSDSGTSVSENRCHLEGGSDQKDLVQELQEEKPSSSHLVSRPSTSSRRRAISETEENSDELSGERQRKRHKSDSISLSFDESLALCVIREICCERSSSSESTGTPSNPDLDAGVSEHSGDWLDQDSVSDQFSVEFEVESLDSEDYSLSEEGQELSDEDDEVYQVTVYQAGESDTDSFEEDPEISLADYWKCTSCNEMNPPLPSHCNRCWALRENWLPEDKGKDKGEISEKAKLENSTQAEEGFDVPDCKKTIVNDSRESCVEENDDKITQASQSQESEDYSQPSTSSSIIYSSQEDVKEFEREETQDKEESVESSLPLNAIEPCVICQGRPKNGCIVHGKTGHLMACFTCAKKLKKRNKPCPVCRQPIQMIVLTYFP
Mdm2 MdmX conf – confirmation of human Mdm2/MdmX interaction inhibitors | shares compounds with Mdm2 MdmX PPI | Mdm2-MdmX binding, luminescent assay | inhibition, % at 8 µM | 10,000 tested, 55% active | AID 489028; in the data active = inhibition above about 40%
Full FLuc ctr – inhibits full-length luciferase, flagging false Mdm2/MdmX hits; shares compounds with Mdm2 MdmX PPI; SaOS-2 full-length luciferase counterscreen, luminescence; inhibition, % at 8 µM; 6,200 tested, 77% active; AID 504607;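 active = mean inhibition at 8 µM reaching about 37%, which flags the compound as non-specific, limit read from the data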;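 also: p53-null SaOS-2 cells with luciferase driven by a doxycycline-inducible promoter; compound on cells about two nights before reading with doxycycline added after day one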
* hit, by the source's call; / = no result shown.

SMILES	CHOP UPR activ	T cruzi inh	UPR XBP1 act	CSC inhib	Beta apoptosis	Mdm2 MdmX PPI	Mdm2 MdmX conf	others
CCn1nc(NC(=O)Cc2ccc(OC)cc2)c2cc3cc(C)ccc3nc21	3.1	-4.2	0.6	-7.2	7.6	61.7*	5.0
C[C@@H]1O[C@@H](O[C@H]2[C@H](Oc3cc(O)c4c(c3)OC(c3ccc(O)cc3)CC4=O)O[C@H](CO)[C@@H](O)[C@@H]2O)[C@H](O)[C@H](O)[C@H]1O (stereo partly drawn)	-0.1	-19.1	-10.4	-14.7	-7.3	-5.1	/
Cc1cc(C)cc(NC(=O)CSc2ccc(-c3ccccn3)nn2)c1	1.1	34.5	-4.5	96.4*	24.4	68.2*	67.5*	Full FLuc ctr=31.7
O=C(CSc1nc2scc(-c3ccccc3)c2c(=O)[nH]1)N1CCOCC1	0.6	-5.5	-1.7	/	/	31.4	/
CCOc1ccccc1NC(=O)C(=O)N/N=C/c1cc(Br)ccc1O	-2.6	62.5*	-1.7	-5.5	88.4*	75.9*	83.3*	Full FLuc ctr=39.1*
Cc1nn(-c2ccc(F)cc2)c(C)c1CN1CCN(CCC(C)C)C(CCO)C1 (stereo not drawn)	0.5	10.7	0.8	42.4	-1.1	-5.9	/
O=c1c2ccccc2c(C=Nc2cccc(O)c2)c(O)n1-c1ccc2c(c1)OCO2	2.1	-6.5	2.7	51.6	26.0	81.7*	36.4
Cc1ccc(C2=NC(C(F)(F)F)(C(F)(F)F)c3c(n(-c4ccc(F)cc4)c(=O)[nH]c3=O)N2)cc1	-0.2	-10.8	-1.7	-1.0	37.7	21.6	/
CCOC(=O)COc1cccc2c(=O)n(CC(=O)NCc3ccc(F)cc3)ccc12	0.2	36.9	9.1	63.2	3.5	58.8*	60.8*	Full FLuc ctr=83.4*
CCN1C(=O)[C@H]2[C@@H](c3ccc(-c4ccc5c(c4)OCO5)cc3)N[C@@](Cc3ccccc3)(C(=O)OC)[C@H]2C1=O	-0.7	/	3.8	/	-2.1	15.9	/
CCOc1ccc(OCCC(=O)N(CCC(C)C)c2c(N)n(Cc3ccccc3)c(=O)[nH]c2=O)cc1	-1.5	-1.3	-2.8	5.7	/	4.8	/
Cc1ccccc1C(=O)N1CCC(C(=O)Nc2ccc(S(=O)(=O)N3CCCCC3)cc2)CC1	-0.1	9.1	-2.1	3.4	-0.3	32.0	/
COc1ccc(CCNC(=O)COc2cc(O)c3c(c2)OC(C)(C)CC3=O)cc1OC	-1.7	18.9	-3.2	-10.2	-2.4	15.5	/
CC(C)CCn1c(SCC(=O)NC2CCS(=O)(=O)C2)nc2cc(Cl)ccc2c1=O (stereo not drawn)	-0.1	-8.2	-3.5	-5.0	1.5	6.4	/
N#Cc1c(N)c2ccccn2c1C(=O)c1ccc(Br)cc1	2.3	1.1	5.0	11.6	-8.1	29.5	/
COc1cccc(/C=N/n2nnnc2N)c1OCc1ccccc1Cl	-0.9	-0.5	0.6	4.9	-1.6	11.8	/
COc1cccc(NC(=O)CN(C)CC(=O)Nc2ccc(C)c([N+](=O)[O-])c2)c1	-1.0	1.0	-0.1	-7.6	-12.1	61.2*	46.4*	Full FLuc ctr=41.7*
Cn1c(CCN2CCCCC2)nc2cc(NC(=O)COc3ccc(Cl)cc3)ccc21	1.3	33.7	-3.3	-10.2	1.6	45.3	/
Cc1cccc(NC(=O)c2nc[nH]c2C(=O)NCCCNC(=O)c2[nH]cnc2C(=O)Nc2cccc(C)c2)c1	10.4	/	9.4	76.7*	-6.5	72.9*	62.9*	Full FLuc ctr=43.0*
COc1cc(/C=C/[N+](=O)[O-])ccc1OC(=O)/C=C/c1ccc(F)cc1	12.7	41.4	-7.2	/	/	72.8*	71.0*	Full FLuc ctr=50.9*
CCCCCn1c(N)c(-c2nc3ccccc3s2)c2c([N+](=O)[O-])nn(C)c(=O)c21	11.5	59.2*	-3.0	34.9	-3.0	87.4*	2.5
CCC(=O)n1nc(NCc2ccccc2OC)nc1NCc1ccccc1OC	-4.0	2.9	-5.3	-6.8	8.8	29.1	/
S=C1NC2=C(CCCC2=C2SCCS2)C(c2ccccc2)N1 (stereo not drawn)	0.2	28.4	3.3	42.3	-20.7	64.8*	23.4
